Source: ChEMBL document CHEMBL1125862, “(1S)-1-(aminomethyl)-2-(arylacetyl)-1,2,3,4-tetrahydroisoquinoline and heterocycle-condensed tetrahydropyridine derivatives: members of a novel class of very potent kappa opioid analgesics” (J Med Chem, 1991)

Key:
Mus musculus [1] = assay: In vivo antinociceptive activity in mouse tail flick test following p.o. administration.; assay type: functional
Mus musculus [2] = assay: In vivo antinociceptive activity using mouse tail flick test, subcutaneous administration; assay type: functional
Mus musculus [3] = assay: Concentration required for 50% inhibition of abdominal constrictions by phenyl-p-benzoquinone-induced abdominal constriction given sc in mouse.; assay type: functional, Abdomen
How it was run: (§1)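 Mice given test agent subcutaneously, with 10 animals per dose, then challenged with phenyl-p-benzoquinone. Abdominal constrictions counted over an 8-min observation period. Percentage inhibition calculated as 1 − (T/C) × 100, with T the treated-group mean and C the control-group mean count.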

[4] = biological target: Kappa-type opioid receptor (Cavia porcellus, UniProt P41144); assay: Displacement of [3H]-BRL 52537 from opioid receptor kappa site in guinea pig
Mu-type opioid receptor = Mu-type opioid receptor (Cavia porcellus, UniProt P97266); assay: Affinity for opioid receptor mu sites
Mus musculus [5] = assay: Phenyl-p-benzoquinone-induced abdominal constriction after subcutaneous administration in mouse (in vivo); assay type: functional, Abdomen; how it was run: as §1
[6] = Mus musculus, Tail, po, read-out: ED50
[7] = Mus musculus, Tail, sc, read-out: ED50
[8] = Mus musculus, Abdomen, sc, read-out: ED50

Sequence of Kappa-type opioid receptor (P41144 whole entry): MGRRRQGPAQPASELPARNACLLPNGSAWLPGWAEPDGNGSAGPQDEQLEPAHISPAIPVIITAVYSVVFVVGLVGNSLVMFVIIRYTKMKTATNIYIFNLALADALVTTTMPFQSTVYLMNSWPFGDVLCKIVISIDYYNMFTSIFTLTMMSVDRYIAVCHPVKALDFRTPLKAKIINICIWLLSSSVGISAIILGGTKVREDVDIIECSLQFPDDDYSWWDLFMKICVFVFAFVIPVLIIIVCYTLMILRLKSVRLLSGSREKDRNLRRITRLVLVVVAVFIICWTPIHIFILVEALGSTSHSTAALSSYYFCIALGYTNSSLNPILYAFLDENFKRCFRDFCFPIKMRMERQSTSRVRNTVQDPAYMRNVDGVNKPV
Sequence of Mu-type opioid receptor (P97266 whole entry): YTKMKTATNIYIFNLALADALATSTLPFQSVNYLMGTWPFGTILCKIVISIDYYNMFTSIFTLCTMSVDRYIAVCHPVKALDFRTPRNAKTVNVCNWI

Compound | Ki [4] [nM] | Ki (Mu-type opioid receptor) [nM] | ED50 (Mus musculus [1]; [6]) [µmol/kg] | ED50 (Mus musculus [2]; [7]) [µmol/kg] | other results
CCO.CN(C)CC1c2ccccc2CCN1C(=O)Cc1ccc(Cl)c(Cl)c1.O=C(O)C(O)C(O)C(=O)O (single isomer, unassigned; (-)) | 0.51 | 293 |  |  | ED50 (Mus musculus [1]): 2.199 µM/kg; ED50 (Mus musculus [2]): 0.075 µM/kg; ED50 (Mus musculus [3]): 0.042 µM/kg
O=C(Cc1ccc(C(F)(F)F)cc1)N1CCc2ccccc2C1CN1CCCC1 (racemic) |  |  | 0.467 | 0.074 | ED50 (Mus musculus [3]; [8]): 0.027 µmol/kg
O=C(Cc1ccc(Cl)c(Cl)c1)N1CCc2sccc2C1CN1CCCC1 (stereo not drawn) | 0.22 | 47.2 | 0.945 | 0.018 | 
CN1CC[C@]23c4c5ccc(O)c4O[C@H]2[C@@H](O)C=C[C@H]3[C@H]1C5 [MORPHINE] |  |  | 32.6 |  | 
O=C(Cc1ccc(C(F)(F)F)cc1)N1CCc2ccccc2[C@H]1CN1CCCC1 (stereo in doubt; 30) | 0.24 | 10.7 | 0.25 |  | ED50 (Mus musculus [2]): 0.032 µM/kg; ED50 (Mus musculus [3]; [8]): 0.015 µmol/kg
O=C(Cc1cccc([N+](=O)[O-])c1)N1CCc2ccccc2C1CN1CCCC1 (racemic) |  |  | 5.26 | 0.105 | 
O=C(Cc1ccc(C(F)(F)F)cc1)N1CCc2ccccc2C1CN1CCCCC1 (single isomer, unassigned; (-)) | 0.62 | 231 | 3.84 | 0.168 | ED50 (Mus musculus [3]; [8]): 0.06 µmol/kg
O=C(Cc1ccc([N+](=O)[O-])cc1)N1CCc2ccccc2C1CN1CCCC1 (racemic) |  |  | 0.409 | 0.038 | 
CN(C)CC1c2ccccc2CCN1C(=O)Cc1ccc(Cl)c(Cl)c1.Cl (racemic) |  |  | 2.88 | 0.099 | ED50 (Mus musculus [3]): 0.127 µM/kg
O=C(Cc1ccc(Cl)c(Cl)c1)N1c2ccccc2CCC1CN1CCCC1 (stereo not drawn) |  |  |  | > 20 | 
O=C(Cc1ccc(Cl)c(Cl)c1)N1Cc2ccccc2CC1CN1CCCC1 (stereo not drawn) |  |  |  | 8.23 | 
C=CCN(C)CC1c2ccccc2CCN1C(=O)Cc1ccc(Cl)c(Cl)c1 (racemic) |  |  | 6.88 | 0.521 | 
O=C(Cc1ccc(Cl)c(Cl)c1)N1CCc2ccccc2C1CN1CCCC1.O=C(O)C(O)C(O)C(=O)O (stereo not drawn) |  |  |  |  | ED50 (Mus musculus [1]): 0.544 µM/kg; ED50 (Mus musculus [2]): 0.02 µM/kg; ED50 (Mus musculus [5]): 0.017 µM/kg
O=C(Cc1ccc(Cl)c(Cl)c1)N1CCCC[C@H]1CN1CCCC1 | 0.31 |  | 2.49 | 0.135 | ED50 (Mus musculus [5]; [8]): 0.056 µmol/kg
CCN(CC)CC1c2ccccc2CCN1C(=O)Cc1ccc(Cl)c(Cl)c1 (racemic) |  |  | 3.37 | 0.264 | 
O=C(Cc1ccc(C(F)(F)F)cc1)N1CCCC[C@H]1CN1CCCC1 | 0.64 | 2340 | 3.29 | 0.0373 | ED50 (Mus musculus [5]; [8]): 0.099 µmol/kg

Compound | Ki [4] [nM] | Ki (Mu-type opioid receptor) [nM] | ED50 (Mus musculus [1]; [6]) [µmol/kg] | ED50 (Mus musculus [2]; [7]) [µmol/kg] | other results
O=C(Cc1ccccc1[N+](=O)[O-])N1CCc2ccccc2C1CN1CCCC1 (racemic) |  |  |  | > 21 | 
O=C(Cc1ccc(Cl)c(Cl)c1)N1CCc2ccccc2C1CN1CCC1 (stereo not drawn) |  |  |  | 23.2 | 
O=C(Cc1ccc(Cl)c(Cl)c1)N1CCc2c([nH]c3ccccc23)C1CN1CCCC1 (stereo not drawn) | > 100 | > 1000 |  | > 20 | 
O=C(Cc1ccc(Cl)c(Cl)c1)N1CCc2ccccc2C1CN1CCCCC1 (racemic) |  |  | 5.16 | 0.359 | ED50 (Mus musculus [5]; [8]): 0.101 µmol/kg
O=C(Cc1ccc(Cl)c(Cl)c1)N1CCc2sccc2C1CN1CCCCC1 (stereo not drawn) | 0.47 | 445 | 2.75 | 0.096 | ED50 (Mus musculus [5]; [8]): 0.024 µmol/kg
O=C(Cc1ccc(C(F)(F)F)cc1)N1CCc2sccc2C1CN1CCCCC1 (stereo not drawn) | 0.6 | 420 | 4.65 | 0.125 | ED50 (Mus musculus [5]; [8]): 0.024 µmol/kg
O=C(Cc1ccc(Cl)c(Cl)c1)N1CCc2ccccc2C1CN1CCCCCCC1 (racemic) |  |  |  | > 22 | 
CNCC1c2ccccc2CCN1C(=O)Cc1ccc(Cl)c(Cl)c1 (racemic) |  |  |  | > 28 | 
O=C(Cc1ccc(Cl)c(Cl)c1)N1CCc2ccccc2C1CN1CCCCCC1 (stereo not drawn) |  |  |  | 0.267 | ED50 (Mus musculus [5]; [8]): 0.083 µmol/kg
CN(CC1CC1)CC1c2ccccc2CCN1C(=O)Cc1ccc(Cl)c(Cl)c1 (racemic) |  |  |  | 3.39 | 
O=C(Cc1ccc(Cl)c(Cl)c1)N1CCc2[nH]c3ccccc3c2C1CN1CCCC1 (stereo not drawn) | 100 | > 1000 |  | > 20 | 
CCCN(CCC)CC1c2ccccc2CCN1C(=O)Cc1ccc(Cl)c(Cl)c1 (racemic) |  |  |  | > 23 | 
O=C(Cc1ccc(Cl)c(Cl)c1)N1CCc2ccccc2C1CN1CCCC1 (stereo not drawn) |  |  | 0.626 | 0.036 | ED50 (Mus musculus [5]; [8]): 0.025 µmol/kg
O=C(Cc1ccc(Br)cc1)N1CCc2ccccc2C1CN1CCCC1 (racemic) |  |  |  | 0.07 | 
O=C(Cc1ccc(Cl)c(Cl)c1)N1CCc2ccsc2C1CN1CCCC1 (stereo not drawn) | 0.46 | 47 | 1.59 | 0.073 | 
